Results: ChEMBL document CHEMBL3046184, “New analogues of (E)-β-farnesene with insecticidal activity and binding affinity to aphid odorant-binding proteins” (J Agric Food Chem, 2011)
Activity calls are given as the source filed them. The calls are words filed in the database; no cut-off is given here.

How the values were obtained:
[1] = molecular target: T1, Odorant-binding protein 3 (Acyrthosiphon pisum) (UniProt C1KUY3); test: Displacement of fluorescent probe 1-NPN from Acyrthosiphon pisum (pea aphid) recombinant OBP3 by competitive binding assay
T1 sequence (whole entry): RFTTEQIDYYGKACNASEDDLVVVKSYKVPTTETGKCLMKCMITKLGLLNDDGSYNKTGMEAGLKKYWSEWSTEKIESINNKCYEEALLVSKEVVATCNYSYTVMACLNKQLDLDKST
In short: (§1)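 Recombinant A. pisum OBP and the probe 1-NPN were each at 2 μM in 50 mM Tris-HCl, titrated with competitor to 2-16 μM final. Excitation was at 337 nm, with emission recorded at 380-450 nm and intensity read at the maximum (406-409 nm). The IC50 was taken as the concentration halving initial fluorescence, and Ki = IC50/(1+[1-NPN]/K1-NPN) using free 1-NPN.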

[2] = molecular target: T2, Odorant-binding protein 1 (Acyrthosiphon pisum) (UniProt C1KUY1); test: Displacement of fluorescent probe 1-NPN from Acyrthosiphon pisum (pea aphid) recombinant OBP1 by competitive binding assay; in short: as §1
T2 sequence (whole entry): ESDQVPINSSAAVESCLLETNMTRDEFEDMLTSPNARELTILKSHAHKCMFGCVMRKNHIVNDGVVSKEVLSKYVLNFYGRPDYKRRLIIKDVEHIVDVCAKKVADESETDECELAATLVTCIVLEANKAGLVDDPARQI

[3] = Displacement of fluorescent probe 1-NPN from Acyrthosiphon pisum (pea aphid) recombinant OBP2 by competitive binding assay
Aphis gossypii = test: Insecticidal activity against 3 day old Aphis gossypii (cotton aphid) in compound treated cabbage leaves at 600 microg/mL at 24 to 26 degC for 24 hr; format: functional, organism-based
In short: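 Compound was dissolved in acetone/methanol/water (1:1:18). Cabbage leaves (~5 cm) bearing aphids were dipped for 5 s and air-dried, then held in Petri dishes. Dead aphids were counted. Solvent served as the negative control and thiacloprid as the positive reference.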

| Activity [1] | Activity [2] | Activity [3] | Structure (SMILES) | Activity (Aphis gossypii) |
| --- | --- | --- | --- | --- |
| Active | Active | Active | CC(C)=CCC/C(C)=C/COC(=O)c1c(F)cccc1F |  |
| Active |  |  | CC(C)=CCC/C(C)=C/COC(=O)c1cc(C)nn1C(C)(C)C |  |
| Active | Active | Active | CC(C)=CCC/C(C)=C/COC(=O)c1cc(C(C)C)nn1-c1ccc([N+](=O)[O-])cc1 |  |
| Active |  |  | CC(C)=CCC/C(C)=C/COC(=O)c1cc(C(C)C)nn1C(C)(C)C |  |
| Active | Active | Active | CC(C)=CCC/C(C)=C/COC(=O)c1ccc(Br)cc1 | Active |
|  |  |  | CC(C)=CCC/C(C)=C/COC(=O)c1cc(-c2ccccc2)nn1C(C)(C)C | Active |
|  |  |  | CC(C)=CCC/C(C)=C/COC(=O)c1cc(-c2ccccc2)nn1-c1ccccc1 | Active |
| Active |  |  | CCCc1cc(C(=O)OC/C=C(\C)CCC=C(C)C)n(C(C)(C)C)n1 |  |
| Active | Active | Active | CC(C)=CCC/C(C)=C/COC(=O)c1cc(-c2ccccc2)nn1-c1ccc([N+](=O)[O-])cc1 |  |

| Structure (SMILES) | Activity [1] | Activity [2] | Activity [3] | Activity (Aphis gossypii) |
| --- | --- | --- | --- | --- |
| N#C/N=C1\SCCN1Cc1ccc(Cl)nc1 | Active |  |  |  |
